Reference: ChEMBL document CHEMBL4414561, “Cholinesterase Inhibitory Arisugacins L-Q from a Penicillium sp. Isolate Obtained through a Citizen Science Initiative and Their Activities in a Phenotype-Based Zebrafish Assay” (J Nat Prod, 2019)
Active and inactive are the calls of the source. The rule behind the calls is not given here.

What was measured:
[1] = biological target: Acetylcholinesterase (Electrophorus electricus) (UniProt O42275); assay: Inhibition of electric eel AChE at 50 uM incubated for 15 mins by Ellman's method relative to control
Procedure, shortened: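 Colorimetric kit assay with Electrophorus electricus AChE. Compound is incubated with enzyme for 15 min. Assay buffer containing AChE substrate and DTNB is then added, and absorbance is read at 0 and 15 min. Single-point screen at 50 μM; IC50 also determined.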

[2] = biological target: Cholinesterase (Equus caballus) (UniProt P81908); assay: Inhibition of equine serum BChE at 50 uM using S-butyrylthiocholine iodide as substrate incubated for 15 mins by Ellman's method relative to control
Procedure, shortened: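 Same colorimetric kit with equine serum butyrylcholinesterase and S-butyrylthiocholine iodide substrate plus DTNB. Compound is preincubated with enzyme for 15 min. Absorbance is read at 0 and 15 min after substrate addition. Sample tested at 50 μM.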

[3] = organism: Danio rerio; assay: Induction of paralysis in AB/TU zebra fish at 1 uM treated at 7 hpf and measured after 72 hrs; format: functional, organism-based
Procedure, shortened: (§1)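 Embryos exposed from 7 h postfertilization and scored for paralysis at 72 hpf. Value is the lowest concentration giving paralysis; […]. Pure compounds come from 10 mM DMSO stocks, with further dilutions made in DMSO.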

[4] = organism: Danio rerio; assay: Induction of paralysis in AB/TU zebra fish at 10 uM treated at 7 hpf and measured after 72 hrs; format: functional, organism-based; procedure, shortened: as §1
[5] = biological target: Acetylcholinesterase (Electrophorus electricus, UniProt O42275); assay: Inhibition of electric eel AChE incubated for 15 mins by Ellman's method
Procedure, shortened: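 Colorimetric kit assay with Electrophorus electricus AChE. Compound is incubated with enzyme for 15 min. Assay buffer containing AChE substrate and DTNB is then added, and absorbance is read at 0 and 15 min.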

[6] = organism: Danio rerio; assay: Induction of paralysis in AB/TU zebra fish at 50 uM treated at 7 hpf and measured after 72 hrs; format: functional, organism-based; procedure, shortened: as §1
[7] = organism: Danio rerio; assay: Induction of paralysis in AB/TU zebra fish at 100 uM treated at 7 hpf and measured after 72 hrs; format: functional, organism-based; procedure, shortened: as §1
[8] = organism: Danio rerio; assay: Induction of paralysis in AB/TU zebra fish at 5 uM treated at 7 hpf and measured after 72 hrs; format: functional, organism-based; procedure, shortened: as §1

Acetylcholinesterase (Electrophorus electricus), sequence (O42275 24-633 limits assumed): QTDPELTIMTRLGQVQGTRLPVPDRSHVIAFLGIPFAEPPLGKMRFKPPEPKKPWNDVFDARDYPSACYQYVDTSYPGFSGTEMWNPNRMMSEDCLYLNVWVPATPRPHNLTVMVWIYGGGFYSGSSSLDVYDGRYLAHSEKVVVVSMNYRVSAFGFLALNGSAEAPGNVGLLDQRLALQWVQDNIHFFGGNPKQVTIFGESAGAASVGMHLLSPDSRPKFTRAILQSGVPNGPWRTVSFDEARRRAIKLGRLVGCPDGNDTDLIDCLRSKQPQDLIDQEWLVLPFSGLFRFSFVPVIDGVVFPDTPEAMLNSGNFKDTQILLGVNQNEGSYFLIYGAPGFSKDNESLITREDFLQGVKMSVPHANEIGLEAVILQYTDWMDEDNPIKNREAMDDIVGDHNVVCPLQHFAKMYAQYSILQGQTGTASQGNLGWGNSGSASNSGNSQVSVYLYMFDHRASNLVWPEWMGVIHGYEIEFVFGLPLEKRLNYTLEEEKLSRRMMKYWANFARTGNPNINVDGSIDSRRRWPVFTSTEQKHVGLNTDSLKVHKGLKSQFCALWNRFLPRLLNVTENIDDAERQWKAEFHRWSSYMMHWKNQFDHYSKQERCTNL
Acetylcholinesterase, sequence (O42275 whole entry): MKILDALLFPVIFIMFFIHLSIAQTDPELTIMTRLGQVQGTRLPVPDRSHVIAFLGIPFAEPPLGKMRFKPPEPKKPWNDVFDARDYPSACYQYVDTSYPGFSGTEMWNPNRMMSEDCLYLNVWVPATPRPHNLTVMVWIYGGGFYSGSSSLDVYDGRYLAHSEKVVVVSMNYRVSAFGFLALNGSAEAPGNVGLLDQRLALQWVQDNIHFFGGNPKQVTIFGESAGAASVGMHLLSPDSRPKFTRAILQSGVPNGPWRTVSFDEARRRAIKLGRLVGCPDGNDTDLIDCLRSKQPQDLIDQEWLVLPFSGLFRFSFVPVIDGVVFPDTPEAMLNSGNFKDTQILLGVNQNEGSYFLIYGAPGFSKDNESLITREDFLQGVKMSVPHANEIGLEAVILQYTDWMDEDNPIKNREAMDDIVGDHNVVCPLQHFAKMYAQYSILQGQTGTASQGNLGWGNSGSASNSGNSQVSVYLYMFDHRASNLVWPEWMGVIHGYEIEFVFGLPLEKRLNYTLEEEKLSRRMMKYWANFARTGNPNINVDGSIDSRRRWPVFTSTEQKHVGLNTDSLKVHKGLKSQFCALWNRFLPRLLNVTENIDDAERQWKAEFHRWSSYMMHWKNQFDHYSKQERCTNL
Cholinesterase (Equus caballus), sequence (P81908 whole entry): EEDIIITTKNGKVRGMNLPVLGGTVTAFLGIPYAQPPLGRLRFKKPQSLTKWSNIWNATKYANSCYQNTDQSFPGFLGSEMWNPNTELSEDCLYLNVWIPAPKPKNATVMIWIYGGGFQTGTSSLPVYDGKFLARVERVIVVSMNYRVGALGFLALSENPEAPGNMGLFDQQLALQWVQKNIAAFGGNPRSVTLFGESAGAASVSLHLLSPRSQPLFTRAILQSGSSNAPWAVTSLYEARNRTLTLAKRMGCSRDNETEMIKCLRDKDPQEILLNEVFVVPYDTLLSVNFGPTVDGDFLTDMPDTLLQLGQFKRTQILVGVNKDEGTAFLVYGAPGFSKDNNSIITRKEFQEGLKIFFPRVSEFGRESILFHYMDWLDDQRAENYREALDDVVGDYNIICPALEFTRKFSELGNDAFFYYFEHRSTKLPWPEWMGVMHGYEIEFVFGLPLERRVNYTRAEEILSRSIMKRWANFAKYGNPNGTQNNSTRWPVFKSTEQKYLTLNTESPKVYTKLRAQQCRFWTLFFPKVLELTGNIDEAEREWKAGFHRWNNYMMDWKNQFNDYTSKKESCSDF

Row | Compound | inhibition [1] [%] | inhibition [2] [%] | Activity [3] | Activity [4] | IC50 [5] [µM] | Activity [6] | Activity [7] | Activity [8]
1 | COP(=S)(OC)SCn1nnc2ccccc2c1=O | 12.2 | 3.3 | Active |  |  |  |  | 
2 | COc1ccc(-c2cc3c(c(=O)o2)C[C@]2(O)[C@@]4(C)CC[C@@H](OC(C)=O)C(C)(C)[C@]4(O)CC[C@@]2(C)O3)cc1 | 60.1 | 4.7 |  | Active |  |  |  | 
3 | COc1ccc(-c2cc(O)c(C/C=C(\C)CC/C=C(\C)CCC(O)C(C)(C)O)c(=O)o2)cc1 (stereo unspecified) | 34.1 | 4.7 |  | Active | > 100 |  |  | 
4 | COc1ccc(-c2cc3c(c(=O)o2)C[C@]2(O)[C@@]4(C)C(=O)C[C@@H](O)C(C)(C)[C@]4(O)CC[C@@]2(C)O3)cc1 | 98 | 0 | Active |  | 0.191 |  |  | 
5 | COc1ccc(-c2cc(O)c(C/C=C(\C)CC/C=C(\C)CCC=C(C)C)c(=O)o2)cc1 | 4.3 | 0 |  |  | > 100 | Active |  | 
6 | CNC(=O)Oc1ccc2c(c1)[C@]1(C)CCN(C)[C@@H]1N2C | 99.8 | 93.2 |  |  |  |  | Active | 
7 | COc1ccc(-c2cc3c(c(=O)o2)C[C@]2(O)[C@@]4(C)CC[C@@H](O)C(C)(C)[C@]4(O)CC[C@@]2(C)O3)cc1 | 83.4 | 0 |  |  |  |  | inactive | 
8 | COc1ccc(-c2cc3c(c(=O)o2)C[C@@H]2[C@@]4(C)CCC(=O)C(C)(C)[C@@H]4CC[C@@]2(C)O3)cc1 | 26.9 | 11.6 |  |  | > 100 |  |  | Active
9 | COc1ccc(-c2cc3c(c(=O)o2)C[C@H]2[C@@](C)(CC[C@@]4(O)C(C)(C)[C@@H](O)CC[C@]24C)O3)cc1 | 75.4 | 7 |  |  |  |  | inactive | 
10 | COc1ccc(-c2cc3c(c(=O)o2)C[C@]2(O)[C@@]4(C)[C@H](O)CC(=O)C(C)(C)[C@@]4(O)CC[C@@]2(C)O3)cc1 | 83.6 | 0 |  |  | 4.6 |  | inactive | 
11 | COc1ccc(-c2cc3c(c(=O)o2)C[C@]2(O)[C@@]4(C)CC[C@H](O)C(C)(C)[C@]4(O)CC[C@@]2(C)O3)cc1 | 89.4 | 4.7 |  |  | 3.9 | Active |  | 
12 | COc1ccc(-c2cc3c(c(=O)o2)C[C@]2(O)[C@@]4(C)[C@H](O)C[C@@H](O)C(C)(C)[C@]4(O)CC[C@@]2(C)O3)cc1 | 29.2 | 0 |  |  | > 100 |  | inactive | 
13 | COc1ccc(-c2cc3c(c(=O)o2)C[C@H]2[C@@](C)(CC[C@@]4(O)C(C)(C)C(=O)CC[C@]24C)O3)cc1 | 95.1 | 32.6 |  |  | 1.4 |  |  | Active
14 | CC(C)NP(=O)(NC(C)C)OP(=O)(NC(C)C)NC(C)C [TETRAISOPROPYL PYROPHOSPHORAMIDE] | 1.3 | 15.1 |  |  | > 100 |  | inactive | 
15 | COc1ccc(-c2cc3c(c(=O)o2)C[C@@H]2[C@@]4(C)CC[C@H](O)C(C)(C)[C@@H]4CC[C@@]2(C)O3)cc1 | 3 | 4.7 |  |  |  |  | inactive | 
16 | COc1ccc(-c2cc3c(c(=O)o2)C[C@]2(O)[C@@]4(C)CCC(=O)C(C)(C)[C@]4(O)CC[C@@]2(C)O3)cc1 | 96.6 | 9.3 |  |  |  |  | inactive | 
17 | COc1ccc(-c2cc3c(c(=O)o2)C[C@H]2[C@@]4(C)C=CC(=O)C(C)(C)[C@@H]4CC[C@@]2(C)O3)cc1 | 40.3 | 0 |  |  | 66 |  |  | Active
